According to publication PMC7949150 (The Journal of Biological Chemistry, 2021):

Experiments:
PRC2 = PRC2 (Homo sapiens, UniProt Q15910); assay: Differential scanning fluorimetry binding assay; conditions: 750 nM PRC2, 20 μM compound, 200 μM activating peptide; mean ± SEM, N = 3
Summary of the method: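 In-house pentameric PRC2 was mixed with test compound, H3K27me3 activator peptide and 4× thermal-shift dye in 50 mM Hepes pH 7.4, 100 mM NaCl, 1 mM TCEP, 0.2% DMSO. The mix was equilibrated 90 min at RT, then melted from 25 °C to 95 °C at 0.05 °C/s in a real-time PCR instrument. Tm was taken from the first-derivative peak and from a Boltzmann fit. ΔTm is compound minus DMSO control.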

[1] = system: H3K27me3 levels in KARPAS-422 tumors; assay: Tumor pharmacodynamic assay; type: in vivo, mice; conditions: Day 12
Plasma protein binding = type: in vitro ADME

PRC2, sequence (Q15910 whole entry): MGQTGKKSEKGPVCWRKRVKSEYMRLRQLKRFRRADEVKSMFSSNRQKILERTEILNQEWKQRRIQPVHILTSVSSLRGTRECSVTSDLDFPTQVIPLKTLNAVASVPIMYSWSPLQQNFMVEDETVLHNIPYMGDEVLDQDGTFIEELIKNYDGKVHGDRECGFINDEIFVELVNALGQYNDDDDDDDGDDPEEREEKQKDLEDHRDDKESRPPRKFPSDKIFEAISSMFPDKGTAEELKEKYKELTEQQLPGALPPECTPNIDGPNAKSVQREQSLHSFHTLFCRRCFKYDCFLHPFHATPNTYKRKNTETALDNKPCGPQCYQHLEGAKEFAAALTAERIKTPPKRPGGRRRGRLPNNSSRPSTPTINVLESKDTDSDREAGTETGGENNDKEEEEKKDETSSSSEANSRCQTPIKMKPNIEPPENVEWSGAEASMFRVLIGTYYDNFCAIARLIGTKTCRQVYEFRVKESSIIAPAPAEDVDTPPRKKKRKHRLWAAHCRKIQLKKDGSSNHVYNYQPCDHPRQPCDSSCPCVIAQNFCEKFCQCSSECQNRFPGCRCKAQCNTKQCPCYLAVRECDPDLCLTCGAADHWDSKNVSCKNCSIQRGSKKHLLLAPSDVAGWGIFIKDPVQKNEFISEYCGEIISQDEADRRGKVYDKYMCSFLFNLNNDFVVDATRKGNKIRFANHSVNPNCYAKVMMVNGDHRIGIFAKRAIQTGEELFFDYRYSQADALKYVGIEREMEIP
PRC2, sequence (O75530 whole entry partner): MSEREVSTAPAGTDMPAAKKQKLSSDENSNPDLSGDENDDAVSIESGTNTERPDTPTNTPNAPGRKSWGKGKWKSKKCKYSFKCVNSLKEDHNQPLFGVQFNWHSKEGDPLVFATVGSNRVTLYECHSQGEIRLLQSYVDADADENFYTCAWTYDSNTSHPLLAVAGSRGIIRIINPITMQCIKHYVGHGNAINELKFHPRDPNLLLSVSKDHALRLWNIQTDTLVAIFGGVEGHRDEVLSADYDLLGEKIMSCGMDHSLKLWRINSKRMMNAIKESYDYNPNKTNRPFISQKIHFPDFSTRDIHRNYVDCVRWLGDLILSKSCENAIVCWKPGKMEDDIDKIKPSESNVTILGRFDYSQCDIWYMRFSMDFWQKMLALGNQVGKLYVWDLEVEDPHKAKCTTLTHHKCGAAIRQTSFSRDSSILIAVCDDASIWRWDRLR
PRC2, sequence (Q15022 whole entry partner): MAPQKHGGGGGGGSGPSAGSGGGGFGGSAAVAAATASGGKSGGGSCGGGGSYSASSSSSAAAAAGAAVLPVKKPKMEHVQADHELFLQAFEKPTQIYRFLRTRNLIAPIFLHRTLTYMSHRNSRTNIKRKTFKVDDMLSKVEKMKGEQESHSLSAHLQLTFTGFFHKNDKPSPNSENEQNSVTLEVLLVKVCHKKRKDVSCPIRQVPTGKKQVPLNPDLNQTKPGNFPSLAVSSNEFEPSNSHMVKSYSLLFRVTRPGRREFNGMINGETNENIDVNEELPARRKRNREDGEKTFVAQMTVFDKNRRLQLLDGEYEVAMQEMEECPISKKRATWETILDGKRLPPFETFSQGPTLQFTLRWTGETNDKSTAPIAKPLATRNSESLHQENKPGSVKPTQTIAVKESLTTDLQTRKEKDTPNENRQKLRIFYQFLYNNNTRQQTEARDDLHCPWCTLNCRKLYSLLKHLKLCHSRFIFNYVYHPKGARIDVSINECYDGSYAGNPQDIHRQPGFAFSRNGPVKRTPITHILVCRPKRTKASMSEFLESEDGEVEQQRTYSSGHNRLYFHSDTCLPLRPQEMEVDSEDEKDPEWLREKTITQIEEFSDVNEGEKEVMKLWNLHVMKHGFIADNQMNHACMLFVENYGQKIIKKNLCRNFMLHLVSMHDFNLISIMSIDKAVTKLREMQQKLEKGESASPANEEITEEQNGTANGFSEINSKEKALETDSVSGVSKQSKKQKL
PRC2, sequence (Q16576 whole entry partner): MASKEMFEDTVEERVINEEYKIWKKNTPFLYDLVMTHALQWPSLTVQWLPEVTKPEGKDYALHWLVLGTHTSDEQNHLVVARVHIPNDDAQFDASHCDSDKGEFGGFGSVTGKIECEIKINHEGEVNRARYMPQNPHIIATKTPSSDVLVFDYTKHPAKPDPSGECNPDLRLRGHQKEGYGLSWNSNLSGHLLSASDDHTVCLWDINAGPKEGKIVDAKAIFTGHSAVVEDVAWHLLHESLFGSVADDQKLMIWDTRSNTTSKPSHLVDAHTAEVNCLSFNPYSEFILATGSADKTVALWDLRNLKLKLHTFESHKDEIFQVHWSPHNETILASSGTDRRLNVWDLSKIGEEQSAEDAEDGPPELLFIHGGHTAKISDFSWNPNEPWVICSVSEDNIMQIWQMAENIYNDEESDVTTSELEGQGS
PRC2, sequence (Q09028 whole entry partner): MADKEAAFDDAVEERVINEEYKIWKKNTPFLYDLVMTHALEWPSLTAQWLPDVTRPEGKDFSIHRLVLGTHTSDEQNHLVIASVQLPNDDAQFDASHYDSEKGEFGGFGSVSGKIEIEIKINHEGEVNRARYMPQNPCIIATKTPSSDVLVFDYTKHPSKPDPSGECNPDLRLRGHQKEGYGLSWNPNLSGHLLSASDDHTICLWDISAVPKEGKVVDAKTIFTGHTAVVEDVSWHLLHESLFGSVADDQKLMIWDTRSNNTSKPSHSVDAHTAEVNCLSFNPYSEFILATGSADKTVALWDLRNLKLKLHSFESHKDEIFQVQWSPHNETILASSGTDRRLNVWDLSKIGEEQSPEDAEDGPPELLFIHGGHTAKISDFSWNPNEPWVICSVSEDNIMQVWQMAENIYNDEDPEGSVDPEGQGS

| Structure (SMILES) | ΔTmD (first derivative melting peak) (PRC2) [°C] | reduction in H3K27me3 levels in tumors ([1]; 25 mg/kg QD PO) | H3K27me3 levels in tumors ([1]; 160 mg/kg BID PO) | fraction unbound (Plasma protein binding) | total plasma levels (25 mg/kg QD PO, 1 h postdose on Day 12) [ng/mL] | total concentration in tumors (female, CB-17 SCID, mouse, in vivo) [ng/g] |
| --- | --- | --- | --- | --- | --- | --- |
| COc1cc(C)[nH]c(=O)c1CNC(=O)c1c(C)n([C@H](C)C2CCN(CC(F)(F)F)CC2)c2ccccc12 [CPI-1205, (R)-N-((4-Methoxy-6-methyl-2-oxo-1,2-dihydropyridin-3-yl)methyl)-2-methyl-1-(1-(1-(2,2,2-trifluoroethyl)piperidin-4-yl)ethyl)-1H-indole-3-carboxamide] | 11.54 ± 0.05 |  |  |  |  |  |
| CCN(c1cc(-c2ccc(CN3CCOCC3)cc2)cc(C(=O)NCc2c(C)cc(C)[nH]c2=O)c1C)C1CCOCC1 [Tazemetostat] |  | no statistically significant reduction | significant loss of H3K27me3 levels | 0.009 | 6100 | 730 |
